# Screening results deposited in PubChem by several laboratories.
# HSV augment – increases HSV replication in cells | HSV replication augmentation in cells, fold increase | maximum fold increase | hit rate 0.005% among 220,000 | AID 1956; in the data active means maximum fold increase above about 1.5; inconclusive means no clear call, values can overlap the other calls; tested in PC3 cells
# Dynein transport – dynein cargo transport inhibition; 3617.4 mouse cells, GR-EGFP nuclear translocation imaging; test concentration mostly 20 µM; stimulated with dexamethasone, 1 µM; active compounds read low; AID 1381; hit rate 0.47% among 220,000; z-score, hits read low;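 active means plate z-score of nuclear minus cytoplasmic receptor signal below a set negative limit, without overly bright fluorescence or cell loss, cut at about -3.5 in these data, passing the limit was not always enough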;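 further: z-score of nuclear minus cytoplasmic ring GR-EGFP intensity difference per well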
#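 Buffer or medium: Induction medium lacking tetracycline, stripped serum | Also added: Dexamethasone agonist, 1.0 µM final, for 30 min | Timing: 48 h induction, 1 h compound, 30 min dex at 37 °C | Detection: Formaldehyde fixation, Hoechst nuclear stain, 10x automated fluorescence imaging | Measure: Nuclear versus cytoplasmic GR-EGFP signal, averaged per well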
# Autophagy mod – modulators of autophagy; MEF GFP-LC3 puncta imaging; test concentration mostly 10 µM; calls only at 10 µM (by protocol); hit rate 0.98% among 190,000; AID 463193;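 active means percentage of spot-positive cells more than 3 SD above its plate mean, without a fluorescence outlier flag or 80% toxicity; inconclusive means no clear call, values can overlap the other calls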
# PERK inhibitor – inhibitors of human PERK kinase. inhibition, % at 5.6 µM. hit rate 0.17% among 220,000. Q9NZJ5. CHO PERK-DD fusion, SEAP luminescence translation reporter;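 active means inhibition above the mean inhibition of all tested compounds plus 3 SD, set separately per screening campaign, cut at about 2.9% in these data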;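 further: PERK kinase domain activated by AP20187 dimerizer at 100 nM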
# Target sequence (Q9NZJ5 whole entry, looked up, the tested form may be a part): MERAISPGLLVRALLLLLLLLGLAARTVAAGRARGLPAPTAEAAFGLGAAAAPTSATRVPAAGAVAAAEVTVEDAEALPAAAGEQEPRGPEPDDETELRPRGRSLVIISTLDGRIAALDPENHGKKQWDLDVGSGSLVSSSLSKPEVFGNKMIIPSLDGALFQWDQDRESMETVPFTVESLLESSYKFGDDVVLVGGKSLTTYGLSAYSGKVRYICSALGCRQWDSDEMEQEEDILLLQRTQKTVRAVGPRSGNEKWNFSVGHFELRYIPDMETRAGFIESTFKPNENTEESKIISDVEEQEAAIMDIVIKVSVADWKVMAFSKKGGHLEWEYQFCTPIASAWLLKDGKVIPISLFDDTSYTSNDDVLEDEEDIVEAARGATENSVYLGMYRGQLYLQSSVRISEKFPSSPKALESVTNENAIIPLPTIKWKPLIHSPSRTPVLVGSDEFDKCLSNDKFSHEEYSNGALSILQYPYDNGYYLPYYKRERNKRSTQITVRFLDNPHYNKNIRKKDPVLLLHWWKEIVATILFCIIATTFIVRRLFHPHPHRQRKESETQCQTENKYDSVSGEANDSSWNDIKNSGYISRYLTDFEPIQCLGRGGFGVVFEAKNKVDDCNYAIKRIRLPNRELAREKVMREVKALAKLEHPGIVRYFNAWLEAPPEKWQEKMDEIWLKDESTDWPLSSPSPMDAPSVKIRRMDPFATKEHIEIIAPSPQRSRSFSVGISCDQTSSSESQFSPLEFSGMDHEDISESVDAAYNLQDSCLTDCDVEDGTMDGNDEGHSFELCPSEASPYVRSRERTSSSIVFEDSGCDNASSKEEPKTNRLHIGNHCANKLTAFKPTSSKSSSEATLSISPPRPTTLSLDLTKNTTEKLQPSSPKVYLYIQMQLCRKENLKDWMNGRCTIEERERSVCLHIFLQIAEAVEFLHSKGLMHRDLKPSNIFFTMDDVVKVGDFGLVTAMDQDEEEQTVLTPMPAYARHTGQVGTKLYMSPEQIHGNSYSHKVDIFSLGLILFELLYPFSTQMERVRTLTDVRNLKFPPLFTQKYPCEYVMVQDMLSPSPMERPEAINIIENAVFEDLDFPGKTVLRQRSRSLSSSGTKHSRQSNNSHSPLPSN
# TbHK1 inh – blocks Trypanosoma brucei hexokinase 1 activity. recombinant TbHK1, G6PDH-coupled NADH A340. inhibition, % at 10 µM. hit rate 0.11% among 220,000;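 active means inhibition of 50% or more in the single-dose primary screen; inactive means inhibition below 50%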
# HKDC1 inhibitor – HKDC1 (human) hexokinase inhibition; inhibition, % at 20 µM; recombinant HKDC1, G6PDH/diaphorase resazurin coupled fluorescence; hit rate 0.16% among 340,000; Q2TB90;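 active means inhibition above about 35% when tested at 20 µM, limit read from the data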
#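 Material: recombinant HKDC1 hexokinase; Amount: HKDC1 at 5 µg/mL; Medium: Tris pH 8.0 buffer with MgCl2, Tween-20, BSA, BME; Schedule: 90 min reaction incubation at room temperature, dark; Technique: coupled resazurin fluorescence, excitation 525 nm, emission 613 nm.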
# Hits are given with their value; n = inactive; u = inconclusive; x = no result given; + = active, no number. The list is not random: actives were taken first. Their share in the collection is about 1.2%.
SMILES,HSV augment,Dynein transport,Autophagy mod,PERK inhibitor,TbHK1 inh,HKDC1 inhibitor
COC(/C(=N/O)c1ccc(Cl)cc1)c1ccccc1 (configuration not stated),x,x,x,x,x,n
Oc1ccc(C(c2nnnn2C2CCCCC2)N2CCOCC2)cc1 (configuration not stated),n,n,n,n,n,n
COc1cc2c3nnc(-c4ccc(F)cc4)c-3cn(Cc3cccc(F)c3)c2cc1OC,u,n,+,n,n,n
O=C(Cc1c(O)c2ccccc2[nH]c1=O)NCc1ccccc1F,n,n,n,n,54,n
Cc1cccc2cc3c(N)c(C#N)sc3nc12,n,n,n,n,n,n
Cc1cc(S(=O)(=O)Nc2ccc3ccccc3c2)c(C)s1,n,n,n,n,n,n
CC(=O)N1CCc2cc(S(=O)(=O)NCCC(=O)N3CCN(Cc4ccccc4)CC3)ccc21,n,n,+,n,n,n
O=C(CSc1nnc2c3ccccc3c3ccccc3c2n1)Nc1ccccc1,x,n,+,n,n,x
Cc1cccc(NC(=S)NNC(=O)c2ccco2)c1,n,n,n,3.1,n,n
Cc1cc(C(=O)NN=C(CCC(=O)O)c2cccs2)c(C)o1,x,x,x,x,x,n
COc1ccc(-c2csc(/C(C#N)=C/Nc3cc4oc5ccccc5c4cc3OC)n2)cc1,n,n,+,n,n,n
Cc1c(O)c2ccccc2n(-c2ccccc2)c1=O,x,x,x,x,x,n
O=c1ccsc2ccccc12,x,x,x,x,x,n
NC(=O)C1CCN(CC(=O)Nc2ccccc2N2CCOCC2)CC1,n,n,x,n,n,n
COC(=O)c1cn(NC(=O)C2CCCO2)c(=O)c2ccccc12 (configuration not stated),n,n,+,n,n,n
O=C(NCCc1ccc(Cl)cc1)c1ccc2nc[nH]c2c1,n,n,n,n,n,n
CC(=O)N1N=C(N)SC1(C)C,n,n,n,n,n,n
COc1ccc(O)c(/C=N/NC(=S)Nc2cccnc2)c1,n,n,n,n,n,n
CC(SC#N)C(=O)C12CC3CC(CC(C3)C1)C2 (configuration not stated),n,-6.8,n,n,n,n
C=CCNC(=O)Nc1ccc(F)cc1F,n,n,n,3.4,n,n
COc1cccc(NC(=O)N2CCN(c3cccc(C)c3C)CC2)c1,n,n,+,n,n,n
Cc1cc(C)c(C(=O)c2ccccc2)c(C)c1,x,x,x,x,x,n
Cc1ccc(-n2sc3ccccc3c2=O)cc1S(=O)(=O)N1CCCCC1,n,n,n,n,93,n
O=C(O)c1ccc2c(=O)n3c(nc2c1)/C(=C/c1ccccc1C(F)(F)F)CCCC3,n,n,+,n,n,n
Cc1cccc(CSc2ccc(S(=O)(=O)N3CCCC3)cn2)c1,x,x,x,x,x,n
SMILES,HSV augment,Dynein transport,Autophagy mod,PERK inhibitor,TbHK1 inh,HKDC1 inhibitor
O=C(CCN1CCCCCC1)c1ccccc1,n,n,n,n,n,n
CN(Cc1ccccn1)C(=O)C1CCC(=O)N(Cc2cccc(C(F)(F)F)c2)C1 (configuration not stated),x,x,x,x,x,n
O=C1c2ccc3c4c(ccc(c24)C(=O)N1c1ccc(O)cc1)C(=O)N(c1ccc(O)cc1)C3=O,n,n,n,n,n,56
Cc1ccc(-c2cc(C(=O)Nc3cccnc3)c3ccccc3n2)o1,n,-4.4,n,n,n,n
O=[N+]([O-])c1cc(C(F)(F)F)ccc1N1CCCC(O)C1 (configuration not stated),n,n,n,n,n,n
CC(C)c1ccc2c(c1)[C@H]1OCC[C@H]1[C@@H](c1cccs1)N2,n,n,+,n,n,n
COC(=O)c1cc(=O)n(Cc2ccco2)c(=Nc2ccc(F)cc2)s1,n,-4.6,n,n,n,n
Nc1nc(Cl)c(C=O)c(N2CCCCC2)n1,n,n,n,n,n,n
Cc1cccc(C(=O)N2CCC(n3nnc4cc(F)ccc43)CC2)c1,n,n,n,n,n,n
Cc1ccc(C(=O)O)cc1NC(=O)CCc1ccccc1,n,n,+,n,n,n
Cc1ccc(S(=O)(=O)ON2C(=O)c3ccccc3C2=O)c(C)c1,n,-4.8,n,n,n,n
O=C(N/N=C/C=C/c1ccccc1)NC1CCCCC1,n,n,+,n,n,n
CN(C)C1=NC(=O)/C(=C\c2ccccc2)S1,n,n,+,n,n,n
Cc1cc(O)cc(=O)n1Cc1ccccc1,x,x,x,x,x,n
CC(C)(C)N(Cc1ccccc1)C(=O)COC(=O)/C=C/c1ccc2c(c1)OCO2,x,x,x,x,x,n
COc1cccc2c1C(CO)N1C(C#N)C3CC(C(=O)O)C(C1C2)N3C (configuration not stated),n,n,x,3.7,n,n
O=C(CCN1C(=O)C2CCCCC2C1=O)Nc1ccc(F)c(F)c1F (configuration not stated),n,n,+,n,n,n
CCC1Oc2ccccc2N(CC(=O)NCCc2ccc(OC)c(OC)c2)C1=O (configuration not stated),n,n,n,n,n,n
Cc1ccc(C(C(=O)NCc2ccco2)N(C(=O)CNC(=O)c2cccs2)c2c(C)cc(C)cc2C)cc1 (configuration not stated),n,n,+,n,n,n
C=CCNC(=S)Nc1ccc(F)cc1F,n,n,n,n,n,n
O=C(c1ccccc1)N1CCSC1=S,n,n,n,3.0,n,n
CCCOc1ccc(C(F)(F)F)cc1NC(=O)C1CC(=O)N(Cc2ccco2)C1 (configuration not stated),x,x,x,x,x,n
O=C(NCCCO)C(=O)Nc1cc2c3c(c1)CCC(=O)N3CCC2,x,x,x,x,x,n
Cc1cc(C(=O)O)ccc1-n1c(C)ccc1C,x,n,n,3.3,n,x
CCOC(=O)c1cc2oc(C(c3nnnn3C3CCCCC3)N3CCOCC3)cc2[nH]1 (configuration not stated),n,n,+,n,n,n
SMILES,HSV augment,Dynein transport,Autophagy mod,PERK inhibitor,TbHK1 inh,HKDC1 inhibitor
Cc1ccc(C(C(=O)NCc2ccco2)N(C(=O)CNC(=O)c2cccs2)c2c(C)cccc2C)cc1 (configuration not stated),n,n,n,n,n,n
Cc1cc(/C=C2\SC(=S)N(Cc3ccco3)C2=O)c(C)n1-c1ccccc1,u,n,+,n,n,n
CCC(CO)[n+]1c(C)cc(/C=C2\Sc3ccccc3N2Cc2ccccc2)cc1C (configuration not stated),x,n,+,n,n,n
C/C=C/c1ccc(OCC(=O)N(CCOC)c2c(N)n(CCCC)c(=O)[nH]c2=O)c(OC)c1,x,x,x,x,x,n
O=c1[nH]c(C(Cl)(Cl)Cl)nc2ccc3ccccc3c12,x,x,x,x,x,n
CC(C)(C)C(=O)/C(=C\c1ccc([N+](=O)[O-])cc1)n1cncn1,n,-5.1,+,n,n,x
CCC1=NN(C(=O)Cc2ccc([N+](=O)[O-])cc2)C(O)(C(C)(C)C)C1 (configuration not stated),n,n,+,n,n,n
Cc1ccc(S(=O)(=O)N2CCN(C(=O)CCn3cncn3)CC2)cc1C,x,x,x,x,x,n
